Measured values taken from the RNAGym collection of RNA variant scans (doi:10.1126/science.aae0568).
Fewer inactive variants are shown than the library holds.

B1: tRNA (parent)
chain: GUUCCGUUGGCGUAAUGGUAACGCGUCUCCCUCCUAAGGAGAAGACUGCGGGUUCGAGUCCCGUACGGAACG

Variants of: B1
Test: yeast fitness relative to wild type (ratio to wild type); higher = fitter; tRNA-Arg(CCU), competitive growth, 37 C, YPD
Outline: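 Gene amplicons from the start population and from each of six end populations were read by 100-nucleotide paired-end sequencing. Those end populations came from pooled Saccharomyces cerevisiae strains carrying tRNA-Arg(CCU) gene variants at the native locus, competed in YPD at 37°C for 24 hours. Fitness relative to wild type was worked out from changes in genotype frequencies. Genotypes needed ≥ 100 starting reads, and estimates < 0.5 were set to 0.5.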
U3C C29U C60G gave a yeast fitness of 0.568.
Variant U3C G17A C29U C33U C60G has a yeast fitness of no more than 0.5.
With U3C C22U C31U the yeast fitness was 0.691.
Variant U3C G10C C22U C55G has a yeast fitness of no more than 0.5.
U3C C24U C55G gave a yeast fitness of no more than 0.5.
Work on U3C G25A A42C yielded a yeast fitness of no more than 0.5.
In the case of U3C C31U C66U, the yeast fitness is reported as 0.898.
U3C C11A U32G G39A C61A C62A gave a yeast fitness of no more than 0.5.
U3C U7A U28G A43U G56C A57U G67A showed a yeast fitness of no more than 0.5.
Variant U3C G9A C11U has a yeast fitness of 0.808.
With U3C U8G U32A C33G C62U the yeast fitness was no more than 0.5.
With U3C G10A U13C G58C the yeast fitness was no more than 0.5.
For U3C U8C A45U, the yeast fitness was 0.721.
U3C C22A C33A gave a yeast fitness of no more than 0.5.
With U3C G9C the yeast fitness was 0.712.
For U3C G9A, the yeast fitness was 1.04.
U3C G25C C62U G68A showed a yeast fitness of 0.796.
U3C C30U C33G gave a yeast fitness of no more than 0.5.
U3C G17A C60A C66U showed a yeast fitness of no more than 0.5.
In the case of U3C G9C A70U, the yeast fitness is reported as no more than 0.5.
Variant U3C U19C C24A G58A has a yeast fitness of no more than 0.5.
Work on U3C U13C U16A C61A U64C yielded a yeast fitness of 0.582.
With U3C C11A the yeast fitness was 0.65.
U3C C11G gave a yeast fitness of 0.608.
For U3C C5G G38A A65G C66G, the yeast fitness was no more than 0.5.
Work on U3C C30G C62A yielded a yeast fitness of no more than 0.5.
U3C U19A G58C C62G A70U showed a yeast fitness of no more than 0.5.
With U3C C24U C55G A70U the yeast fitness was no more than 0.5.
U3C C33G C55U gave a yeast fitness of no more than 0.5.
U3C U7C U19A G23A C29G A45U C60G C61U A69G showed a yeast fitness of no more than 0.5.
With U3C C46U U64C the yeast fitness was 0.802.
Variant U3C C31U U59G has a yeast fitness of 0.579.
U3C C29U showed a yeast fitness of 0.844.
In the case of U3C C29G, the yeast fitness is reported as 0.679.
With U3C U8G U32A C33G C61U C62U the yeast fitness was 0.561.
U3C C11U G17A C49U showed a yeast fitness of no more than 0.5.
With U3C G67C the yeast fitness was 0.783.
U3C G67U showed a yeast fitness of 0.839.
For U3C C11A C27G C33A C46A, the yeast fitness was 0.541.
In the case of U3C C33G C60A, the yeast fitness is reported as no more than 0.5.
In the case of U3C G9C C46U, the yeast fitness is reported as 0.567.
For U3C G18A U32G A37G A43C G51A, the yeast fitness was no more than 0.5.
For U3C C22G C31U U53C, the yeast fitness was no more than 0.5.
For U3C U13A C31U G41A C66A, the yeast fitness was no more than 0.5.
For U3C C30G G52A A70U, the yeast fitness was 0.641.
For U3C C22A A70C, the yeast fitness was 0.607.
U3C C24A C29U G67U showed a yeast fitness of 0.522.
U3C C31U G52C gave a yeast fitness of 0.591.
U3C U13C showed a yeast fitness of 0.841.
With U3C U8A U13C the yeast fitness was no more than 0.5.
Work on U3C G63C U64C yielded a yeast fitness of 0.631.
In the case of U3C C31U C61A, the yeast fitness is reported as 0.567.
U3C G9A A42U A70U gave a yeast fitness of no more than 0.5.
U3C G9A A20C C29U G50C U59G C62U G68A showed a yeast fitness of no more than 0.5.
U3C C22A showed a yeast fitness of 0.79.
Variant U3C C22U has a yeast fitness of 0.824.
For U3C G12C A20U C22G G50A C61A, the yeast fitness was no more than 0.5.
Variant U3C U16G U19A A43C A57U has a yeast fitness of no more than 0.5.
With U3C G39C A43G G44C A45U C49G G67C the yeast fitness was no more than 0.5.
For U3C G9A A14G C66U, the yeast fitness was no more than 0.5.
In the case of U3C C24U A42C, the yeast fitness is reported as 0.663.
With U3C C49U A70C the yeast fitness was 0.751.
For U3C C27G C33G G51C C60U C61U, the yeast fitness was no more than 0.5.
With U3C G23A the yeast fitness was 0.701.
U3C G17C C29G C49G gave a yeast fitness of 0.885.
U3C C31G A57G gave a yeast fitness of 0.589.
U3C C30G A43C G67C gave a yeast fitness of no more than 0.5.
For U3C G25A G68C A69G, the yeast fitness was 1.08.
U3C U19C showed a yeast fitness of 0.929.
In the case of U3C U19A, the yeast fitness is reported as 1.03.
Variant U3C G12A A20C G23C G56C A65C G68A has a yeast fitness of no more than 0.5.
For U3C U19A C46A, the yeast fitness was 0.716.
U3C C31U G44A gave a yeast fitness of 0.721.
Variant U3C C33G C60A C66G has a yeast fitness of no more than 0.5.
U3C U13C G51C showed a yeast fitness of no more than 0.5.
For U3C C46U A69U, the yeast fitness was 0.789.
U3C G18A U53A U54G A70G gave a yeast fitness of no more than 0.5.
U3C U19C A40G C46A showed a yeast fitness of 0.74.
With U3C U13C C31U the yeast fitness was 0.801.
Work on U3C C55G G68C yielded a yeast fitness of no more than 0.5.
In the case of U3C C5U A37U C49U U53C, the yeast fitness is reported as 0.597.
U3C C34A G44A G52A U53C C55U gave a yeast fitness of 0.527.
Variant U3C U13C U28G U54A C62A has a yeast fitness of no more than 0.5.
In the case of U3C C31U G63A, the yeast fitness is reported as 0.771.
With U3C C31G G51C the yeast fitness was 0.55.
U3C C5G G17A A40C U59C showed a yeast fitness of no more than 0.5.
For U3C U16G, the yeast fitness was 0.823.
In the case of U3C C5G G63C C66G, the yeast fitness is reported as no more than 0.5.
In the case of U3C C30U C46A U54A A57G, the yeast fitness is reported as no more than 0.5.
Work on U3C G10A yielded a yeast fitness of 0.718.
With U3C C11A A21G U28C U32G the yeast fitness was no more than 0.5.
Variant U3C G12C A20G A43G C61U has a yeast fitness of no more than 0.5.
Work on U3C C29G G56A C62G C66G yielded a yeast fitness of no more than 0.5.
Work on U3C G48A U54A yielded a yeast fitness of 0.534.
For U3C U8A A15C C31G C49U A57U, the yeast fitness was 0.609.
U3C U13C C24U G52A gave a yeast fitness of 0.576.
For U3C G12C, the yeast fitness was 0.716.
For U3C U19A C22U G23A, the yeast fitness was no more than 0.5.
Variant U3C C29U A36U C66U G67A has a yeast fitness of no more than 0.5.
In the case of U3C C5U A21G C34G, the yeast fitness is reported as no more than 0.5.
In the case of U3C C31U A40C, the yeast fitness is reported as 0.654.
With U3C C11A U19G C24A A40C A45U the yeast fitness was no more than 0.5.
With U3C G44C A70C the yeast fitness was 0.602.
U3C C30A A40U gave a yeast fitness of 0.634.
For U3C G6C A14U G25A G38A U47A C60G A70G, the yeast fitness was 0.51.
U3C G9A G50A gave a yeast fitness of 0.838.
For U3C G50C, the yeast fitness was 0.714.
Work on U3C C31U A43G A69U yielded a yeast fitness of 0.733.
U3C C34G A65G gave a yeast fitness of 0.757.
In the case of U3C G50A C61U, the yeast fitness is reported as 0.671.
Variant U3C G10A U54C G56C G58A has a yeast fitness of 0.553.
U3C C55A A65U gave a yeast fitness of no more than 0.5.
In the case of U3C C34U, the yeast fitness is reported as 0.789.
U3C C34A showed a yeast fitness of 0.665.
Variant U3C U26A has a yeast fitness of 0.856.
With U3C C34A G44A G52A C55U A70G the yeast fitness was no more than 0.5.
U3C C27U G56A C61A gave a yeast fitness of no more than 0.5.
Work on U3C G9A A15U C30A C34A A42G yielded a yeast fitness of no more than 0.5.
In the case of U3C G9A C30A G67U, the yeast fitness is reported as no more than 0.5.
U3C C60A C66U showed a yeast fitness of 0.651.
With U3C C24G C31G C61G the yeast fitness was no more than 0.5.
In the case of U3C U13A C31U G41A C61G, the yeast fitness is reported as no more than 0.5.
U3C C11A C27G C33A showed a yeast fitness of 0.579.
In the case of U3C G25C C34U G56A, the yeast fitness is reported as no more than 0.5.
In the case of U3C C46A G56A, the yeast fitness is reported as 0.699.
For U3C G9C C30G A43C, the yeast fitness was no more than 0.5.
In the case of U3C U8C A14G U28G A36U C46U C61U, the yeast fitness is reported as 0.549.
Work on U3C U8C A69U yielded a yeast fitness of 0.81.
U3C C60G G67C gave a yeast fitness of no more than 0.5.
U3C C5G G67U gave a yeast fitness of 0.542.
For U3C G18A U53A U54G G63A, the yeast fitness was no more than 0.5.
Work on U3C U13C U16A A42G C49G U54C G63C A70U yielded a yeast fitness of 0.532.
With U3C C22A A45C C62G A65U the yeast fitness was 0.64.
U3C U13G C24U gave a yeast fitness of 0.559.
U3C C11G G41C showed a yeast fitness of no more than 0.5.
In the case of U3C U7A G9C G17C G48A A69U, the yeast fitness is reported as no more than 0.5.
U3C U16A C34A U53C C60U showed a yeast fitness of no more than 0.5.
In the case of U3C C24G C33G C66U, the yeast fitness is reported as no more than 0.5.
For U3C G23C C27G C61G, the yeast fitness was 0.539.
U3C C27A C31G showed a yeast fitness of 0.604.
Variant U3C G25A has a yeast fitness of 0.968.
In the case of U3C G9A U19C, the yeast fitness is reported as 0.816.
U3C C27G showed a yeast fitness of 0.714.
With U3C G9A C34U A65U the yeast fitness was no more than 0.5.
In the case of U3C G9C C11U C30G C55A A69C, the yeast fitness is reported as no more than 0.5.
Work on U3C U13C A21G A43U yielded a yeast fitness of 0.708.
Variant U3C C31U C62G has a yeast fitness of 0.665.
U3C C34A A37C G39A A45G C62U showed a yeast fitness of 0.534.
With U3C C49A G51C the yeast fitness was 0.694.
U3C C22U A36U C62U showed a yeast fitness of no more than 0.5.
U3C U8C C11A C31A G68C showed a yeast fitness of no more than 0.5.
With U3C U8A A43G A57U G63A the yeast fitness was no more than 0.5.
Variant U3C U13A A45C G48A has a yeast fitness of 0.604.
Work on U3C U8G yielded a yeast fitness of 0.581.
Variant U3C U13A A14C A42G has a yeast fitness of no more than 0.5.
Variant U3C C27G C33A G51A has a yeast fitness of no more than 0.5.
Work on U3C G23A C34U A40U A42U U64A yielded a yeast fitness of no more than 0.5.
U3C G12A C29G C34U A36C C61A showed a yeast fitness of 0.587.
U3C G17U C31A gave a yeast fitness of no more than 0.5.
With U3C G10A C22A C24G U54C the yeast fitness was no more than 0.5.
Variant U3C G18C C31G U59A G67A has a yeast fitness of no more than 0.5.
With U3C C46A G58C the yeast fitness was 1.04.
For U3C C30G C31U C60G C61G, the yeast fitness was 0.571.
With U3C C30G A43C G48A the yeast fitness was no more than 0.5.
For U3C C27G C33G A42G A45G, the yeast fitness was no more than 0.5.
U3C G68C gave a yeast fitness of 0.845.
Work on U3C G68A yielded a yeast fitness of 0.866.
